Compounds with a hit are over-represented: about 2.8% of the library has one in this group of screens.
Measles CPE = compounds protecting cells from measles virus cytopathic effect, primary screen, measles RdRp inhibitor project, single point, MLSMR library, absorbance. protection (pct of control), % at 4 µM. hit rate 1.5% among 140,000. AID 841, 2007. Measles virus-infected cells, CPE protection; in the data active = protection mostly above about 24%, no sharp cut-off; inactive = mostly below about 26%
NPY-Y2 PAM-ag = NPY-Y2 potentiators or agonists, primary screen, cell-based | Neuropeptide Y receptor type 2 (Homo sapiens), P49146 | cells expressing NPY-Y2, potentiator/agonist read-out | activation, % at 3.6 µM | hit rate 0.45% among 220,000 | AID 1359, 2008; in the data active = activation above about 27%;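 also: cells stimulated with NPY near EC25 plus isoproterenol at EC100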
MDM2 E3 inh = MDM2-luciferase reporter signal enhancers, primary screen, MDM2 E3 ligase inhibitor project, cell-based, luminescence, 1536-well. cell-based MDM2 ubiquitination luciferase reporter, 2 h; 0 = plate control, 100 = twice control, blank-subtracted. hit rate 0.11% among 210,000. signal enhancement, % at 5 µM. AID 1230, 2008;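 active = signal enhancement of 30% or more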;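 also: luminescence tracks abundance of the self-degrading MDM2-luciferase fusion protein; higher signal means inhibition of MDM2 E3 ligase activity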
Target sequence (Q00987 whole entry, looked up, the tested form may be a part): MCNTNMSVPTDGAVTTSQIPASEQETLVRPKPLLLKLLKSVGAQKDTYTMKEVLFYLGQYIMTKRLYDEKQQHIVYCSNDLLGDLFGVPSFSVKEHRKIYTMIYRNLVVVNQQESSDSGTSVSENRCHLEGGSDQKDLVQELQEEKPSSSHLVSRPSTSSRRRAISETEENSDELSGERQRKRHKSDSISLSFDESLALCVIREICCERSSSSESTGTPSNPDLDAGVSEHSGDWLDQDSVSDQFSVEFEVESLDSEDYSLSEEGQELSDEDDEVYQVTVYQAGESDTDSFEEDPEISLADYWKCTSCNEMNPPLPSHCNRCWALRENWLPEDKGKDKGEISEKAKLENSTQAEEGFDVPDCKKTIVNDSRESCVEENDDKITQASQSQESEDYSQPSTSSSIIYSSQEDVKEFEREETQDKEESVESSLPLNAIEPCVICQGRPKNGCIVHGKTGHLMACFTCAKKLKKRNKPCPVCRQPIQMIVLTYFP
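Material: Stable MDM2–luciferase fusion reporter cells | Amount: 2000 cells seeded into each well | Dosing: One concentration, 5 µM, with 0.2% DMSO | Incubation: 4 h cell settling then 2 h compound exposure, 37 °C | Measured by: Luciferase luminescence | Read-out basis: % enhancement relative to plate controls after blank subtraction | Benchmarks: Control and blank well means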
NPY1 pot ag = NPY-Y1 receptor potentiators or agonists, primary screen, cell-based. NPY-Y1 expressing cells, potentiator/agonist activation. activation, % at 3.6 µM. hit rate 0.37% among 220,000; in the data active = activation above about 33%, passing the limit was not always enough;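 also: cells stimulated with NPY at EC10 then isoproterenol at EC100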
NPY Y2 blocker = NPY-Y2 receptor antagonists, primary screen, cell-based. AID 793, 2007. hit rate 0.99% among 140,000. inhibition, % at 2.7 µM. NPY-Y2 expressing cells, antagonist mode; in the data active = inhibition above about 17%
NPY-Y1 antag = NPY-Y1 receptor antagonists, primary screen, cell-based; HEK293-CNG Y1 cells, membrane potential fluorescence; NPY at EC95, then isoproterenol; hit rate 1% among 200,000; inhibition, % at 3.6 µM; Neuropeptide Y receptor type 1 (Homo sapiens), P25929;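 active = inhibition above the campaign mean inhibition of all tested compounds plus 3 SD, cut at about 20% in these data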
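Material: HEK293 cells with Y1 receptor plus CNG channel; times: compound incubation 1 h at room temperature, readout 45 min post-stimulation; signal: fluorescence, membrane potential probe; read-out basis: fluorescence ratio normalized to % inhibition between controls; benchmarks: full-block control isoproterenol-only wells, zero-block control NPY plus isoproterenol wells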
A number is an active result; . = inactive; / = not tested or not shown.

SMILES	Measles CPE	NPY-Y2 PAM-ag	MDM2 E3 inh	NPY1 pot ag	NPY Y2 blocker	NPY-Y1 antag
Cc1ccc2c(CSc3nnc4ccccn34)cc(=O)oc2c1C	.	.	.	.	.	.
CC(O)CNCc1ccc(-c2ccccc2)cc1 (stereo unspecified)	.	.	.	.	.	.
Cc1cccc2sc(NC(=O)CCn3cccc3)nc12	/	.	.	.	/	.
COc1ccc(NS(=O)(=O)c2cccc(NC(=O)c3ccc(Cl)nc3)c2)cc1	/	.	.	.	/	.
COc1cccc(CNC(=O)CCC2CCCN(C(=O)C3CCOCC3)C2)c1 (stereo unspecified)	/	.	.	.	/	.
Cc1sc(N)nc1C12CC3CC(CC(C3)C1)C2	/	35.3	.	46.7	/	.
Brc1ccc(-c2csc(/N=C/N3CCOCC3)n2)cc1	.	.	.	.	.	35
CC(C)CC(=O)Nc1ccc(-c2nc3ccccc3c(=O)[nH]2)cc1	.	.	.	.	.	.
C/C(=N\N=C\c1ccccc1)c1nnn(-c2nonc2N)c1C	.	.	.	.	.	.
COc1cc(OC)c(OC)cc1CN1CCCC(C(=O)c2sccc2C)C1 (stereo unspecified)	/	.	.	.	/	/
CCNc1nc(NC(C)(C)C)nc(N2CCCCC2)n1	/	29.7	.	50.1	/	.
CC(C)OP(=O)(OC(C)C)C(Nc1ccc([N+](=O)[O-])cc1)c1cccc([N+](=O)[O-])c1 (stereo unspecified)	/	.	.	.	/	/
CC(=O)Nc1ccc(OC(F)(F)C(F)F)c(NC(C)=O)c1	.	.	.	.	.	.
COC(=O)C(Cc1ccccc1)NC(=O)C12CC3CC(CC(C3)C1)C2 (stereo unspecified)	.	.	.	.	.	.
COc1ccccc1N(CC(=O)Nc1ccc(S(=O)(=O)N2CCCCC2)cc1)S(C)(=O)=O	65	.	.	.	.	.
Cc1ccc(OCC(O)Cn2c(=N)n(CCN3CCOCC3)c3ccccc32)cc1 (stereo unspecified)	.	.	.	.	.	.
O=C(Nc1nc(-c2ccccn2)cs1)c1ccco1	/	.	.	.	/	.
CC(C)OC(=O)/C(=C\c1ccc2c(c1)c1ccccc1n2C)NC(=O)c1ccccc1	.	.	.	.	.	23
COc1cccc(-c2[nH]nc3c2C(c2ccsc2)C(C#N)=C(N)O3)c1 (stereo unspecified)	.	.	31.5	.	.	.
COc1ccc(OCC(O)CN2CCCCC2)cc1 (stereo unspecified)	.	.	.	.	.	.
COc1ccc(NS(=O)(=O)c2cc(C)ccc2NC(=O)c2cc(C)oc2C)cc1	.	.	.	.	35.6	23.3
CCC(C)(C(=O)NC1CCCC1)N(Cc1cccs1)C(=O)c1ccc2c(c1)OCO2 (stereo unspecified)	.	.	.	.	18	27
CCN(CC)CCCN1C(=O)c2oc3ccccc3c(=O)c2C1c1cc(OC)ccc1OC (stereo unspecified)	.	.	.	.	.	.
COc1cc(/C=N/OCC(=O)NC2CCCCC2)ccc1OCc1ccccc1	86	.	.	.	.	.
CCC(=O)Nc1cccc(-c2cnc3ccccc3n2)c1	40	.	.	.	.	.
SMILES	Measles CPE	NPY-Y2 PAM-ag	MDM2 E3 inh	NPY1 pot ag	NPY Y2 blocker	NPY-Y1 antag
CCCn1c(CCc2ccccc2)n[nH]c1=S	/	.	.	.	/	.
CCCCCNC(=O)CSC1=N/C(=C\c2ccc(Cl)c(Cl)c2)C(=O)N1CC	41.3	.	.	.	.	.
CN(CC(=O)OCC(=O)NCc1ccccc1)S(=O)(=O)c1ccc(Cl)cc1	.	.	/	.	.	.
CCOc1ccc(N=c2oc3cc(O)ccc3cc2C(=O)NCC2CCCO2)cc1 (stereo unspecified)	.	.	.	.	.	.
O=C(NNC(=O)c1cc(OCC(F)(F)F)ccc1OCC(F)(F)F)c1cccc(C(F)(F)F)c1	78	.	.	.	.	.
Oc1ccc(N=Nc2c(O)ccc3ccccc23)cc1	.	82.0	.	86.7	.	.
c1ccc2c(c1)oc1c(NCC3CCCO3)ncnc12 (stereo unspecified)	.	.	.	.	.	.
CCN(CC)S(=O)(=O)c1ccc(/C=C/C(=O)OCC(=O)Nc2ccc(C(N)=O)cc2)cc1	/	.	.	.	/	.
CCCn1c(N)c(Br)c(=O)[nH]c1=O	44.5	.	.	.	.	.
Cc1ccoc1C(=O)NCCCNC(=O)c1occc1C	.	.	.	.	.	.
CC12COC3(C(=O)Nc4ccccc4)CC1CCC32C (stereo unspecified)	/	.	.	.	/	.
C=CCNc1nc(N2CCCCC2)c(C#N)c2c1CN(Cc1ccccc1)CC2	61.4	.	.	.	.	.
COc1ccc(-n2nc([N+](=O)[O-])c(=NCCC3=CCCCC3)n2O)cc1	/	.	.	.	/	.
COC(=O)/C(=C\c1ccc2c(c1)c1ccccc1n2C)NC(=O)c1ccccc1	.	.	.	.	.	.
CCOc1ccccc1CN(CCc1ccc2c(c1)OCO2)Cc1ccccn1	.	.	.	.	.	30
CCN(CC)c1ccc(C(=O)OCc2c(C)noc2C)cc1	/	.	.	.	/	.
CCOc1ccccc1N=c1oc2cc(O)ccc2cc1C(=O)NCC1CCCO1 (stereo unspecified)	.	.	.	.	25	36
NC(=O)COC(=O)CC(NC(N)=O)c1ccc(Cl)cc1 (stereo unspecified)	36.9	.	.	.	.	.
CCC(=O)Nc1nc(-c2ccc3c(c2)CC(C)N3S(C)(=O)=O)cs1 (stereo unspecified)	/	.	.	.	/	.
COc1ccc(-c2cn3cccnc3n2)cc1F	29	.	.	.	.	.
Cc1cccc(C(=O)NNC(=O)CCC(=O)Nc2cccc(Cl)c2C)c1	35	.	.	.	.	.
COc1cccc(NC(=O)c2ccccc2-c2nc(-c3cccc(C)c3)no2)c1	.	.	.	.	23	37
CC1CCCCN1S(=O)(=O)c1ccc(C(=O)Nc2nnc(-c3ccccc3Cl)o2)cc1 (stereo unspecified)	.	99	.	95	.	.
COc1ccc(OCC(=O)N2CCN(c3cccc(C(F)(F)F)c3)CC2)cc1	.	100	.	72	.	.
O=C(CC(c1ccccc1)c1ccco1)Nc1nccs1 (stereo unspecified)	25	.	.	.	.	.

Source: PubChem BioAssay (several laboratories)
